This is one part of a sample in which hits are shown more often than they occur.
CHOP inhibitor: inhibitors of CHOP promoter induction, primary screen, cell-based, unfolded protein response, luciferase reporter; CHO-K1 CHOP-promoter luciferase, tunicamycin-induced, 15-18 h; inhibition, % at 10 µM; 3.8% of 220,000 active;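 active means compounds that reduced the stress-induced luciferase reporter signal by more than about 70% of percent inhibition, limit read from the data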
GAA850 FXN act: FXN promoter activators, primary screen, cell-based, luciferase luminescence, HEK293 lucGAA850 | 0.56% of 360,000 active | activation, % at 6 µM | AID 540364, 2011 | HEK293 lucGAA850 FXN promoter luciferase reporter, 24 h; percent of 10 µM SAHA response;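 active means activation above the average of all compounds screened plus 3 SD, cutoff fixed separately per campaign, cut at about 7.5% in these data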
CHOP UPR activ: activators of apoptotic CHOP UPR arm, primary screen, cell-based, CHO-CHOP luciferase reporter, luminescence, uHTS; UPR activation; percent of tunicamycin response over DMSO baseline; 0.34% of 330,000 active; activation, % at 10 µM;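 active means at 10 µM dose, activation of 40% or more, normalized to positive control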
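assay system = CHO CHOP reporter cells | amount = 500 CHO-CHOP cells per well | buffer or medium = F12 with 10% FBS | incubation = 16-18 h cell attachment, then 6 h compound exposure, 37 °C | detection = luminescence read with Steady-Glo | read-out = percent activation relative to tunicamycin control | controls = tunicamycin high control, DMSO low control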
XBP1 UPR activ: activators of adaptive XBP1 UPR arm, primary screen, cell-based, CHO-XBP1 luciferase reporter, luminescence, uHTS | IRE1-XBP1 UPR activation; percent of tunicamycin response, DMSO as zero | activation, % at 20 µM | 0.33% of 330,000 active | AID 463104, 2010;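 active means versus positive control, 20 µM dose yields 30% or more activation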
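assay system = CHO-XBP1 luciferase reporter cells | amount = 1000 cells/well | buffer or medium = F12 plus 10% FBS | compound dosing = single point, 20 µM final compound, 1% DMSO | incubation = 16-18 h cell attachment at 37 °C, then 6 h compound exposure | detection = Steady-Glo luminescence read | controls = tunicamycin 10 µg/mL and vehicle-only wells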
CHOP UPR conf: activators of apoptotic CHOP UPR arm, confirmation, cell-based, CHO-CHOP luciferase reporter, single concentration | shares compounds with CHOP UPR activ | CHO-CHOP cells, CHOP-luciferase reporter luminescence; percent of tunicamycin response, DMSO as zero | activation, % at 10 µM | 64% of 1,000 active | AID 463112, 2010; in the data active means activation above about 33%
XBP1 UPR conf: IRE1-XBP1 UPR arm activators, confirmation, cell-based, CHO-XBP1 luciferase reporter, luminescence, single concentration. shares compounds with XBP1 UPR activ. activation, % at 20 µM. 63% of 1,000 active;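 active means reporter signal at least 30% of the positive control's activation in two or more of four replicate wells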
Large screens that a line does not name were inactive (follow-up assays come after a bar, where shown).

O=[N+]([O-])c1ccc(N/N=C/c2cccc(O)c2O)c(S(=O)(=O)N2CCOCC2)c1	CHOP UPR activ 133.2, XBP1 UPR activ 54.3 | CHOP UPR conf 86.3 | XBP1 UPR conf 32.6
Cc1cc(C(C)(C)C)ccc1OCCCCN1CCCC1	none
CCOc1cc(/C=N/N=C(\N)c2nonc2N)cc(Br)c1OCc1cccc2ccccc12	CHOP inhibitor 94.8, CHOP UPR activ 106.5, XBP1 UPR activ 268.3 | CHOP UPR conf inactive | XBP1 UPR conf 210.9
COc1cc(/C=C2\CC(C(C)(C)C)C/C(=C\c3cc(OC)c(OC)c(OC)c3)C2=O)cc(OC)c1OC (configuration not stated)	CHOP UPR activ 125.6, XBP1 UPR activ 43.3 (no result: CHOP inhibitor) | CHOP UPR conf 112.5 | XBP1 UPR conf 41.0
CC(=O)Nc1cccc(NC(=O)c2ccccc2Cl)c1	none (no result: CHOP inhibitor, CHOP UPR activ, XBP1 UPR activ)
Brc1ccc(-c2nnc3ccc(N4CCN(c5ccccc5)CC4)nn23)cc1	CHOP UPR activ 54.1, XBP1 UPR activ 46.7 | CHOP UPR conf inactive | XBP1 UPR conf inactive
COc1ccc(C2c3ccc4ccccc4c3Oc3ncn(CCCN(C)C)c(=N)c32)cc1 (configuration not stated)	CHOP UPR activ 75.7, XBP1 UPR activ 54.9 (no result: CHOP inhibitor) | CHOP UPR conf 36.5 | XBP1 UPR conf 60.4
Cc1nn(-c2ccccc2)c(C)c1/C=N/NC(=O)c1cc(-c2ccc(Cl)s2)[nH]n1	none
COc1ccc(NC(=O)c2cc(C3CCCCN3S(=O)(=O)Cc3ccccc3)on2)c(C)c1 (configuration not stated)	none (no result: CHOP inhibitor, CHOP UPR activ, XBP1 UPR activ)
CCOc1ccc(Cl)cc1-c1cc(C(=O)NCc2ccccc2OC)[nH]n1	none (no result: CHOP inhibitor, CHOP UPR activ, XBP1 UPR activ)
O=[N+]([O-])c1ccc(CSc2ncnc3c2ncn3[C@@H]2O[C@H](CO)[C@H](O)C2O)cc1 (some centres not stated)	none (no result: GAA850 FXN act, CHOP UPR activ, XBP1 UPR activ)
CC(=O)Nc1ccc(CN2C(=O)C(C)(C)ON=C2c2ccc(C(F)(F)F)cc2)cc1	none (no result: CHOP inhibitor, CHOP UPR activ, XBP1 UPR activ)
COc1cc2nc(NC(=O)c3ccc(Cl)cc3)sc(=O)c2cc1OC	CHOP UPR activ 46.9, XBP1 UPR activ 67.6 (no result: CHOP inhibitor) | CHOP UPR conf 50.0 | XBP1 UPR conf inactive
O=C1NN=C2CCCCCCC12 (configuration not stated)	none (no result: CHOP inhibitor, CHOP UPR activ, XBP1 UPR activ)
COc1ccc(NC(=O)C(=O)N/N=C\c2ccc(CNC(=O)C(=O)Nc3ccc(C)c(C)c3)o2)c(OC)c1	CHOP UPR activ 134.8, XBP1 UPR activ 49.7 (no result: CHOP inhibitor, GAA850 FXN act) | CHOP UPR conf 41.3 | XBP1 UPR conf 51.8
CCOC(=O)/C(=C\c1ccccc1)C(=O)c1cc(C(C)=O)c(Nc2ccccc2)s1	CHOP UPR activ 139.4, XBP1 UPR activ 59.7 (no result: CHOP inhibitor) | CHOP UPR conf 190.9 | XBP1 UPR conf 41.3
CC(C)N(Cc1ccccc1)S(=O)(=O)c1ccc(-n2cccn2)cc1	none (no result: CHOP inhibitor, CHOP UPR activ, XBP1 UPR activ)
CCN(CC)c1ccc(C(=O)OCC(=O)Nc2cc3oc4ccccc4c3cc2OC)cc1	CHOP UPR activ 55.2, XBP1 UPR activ 177.9 | CHOP UPR conf inactive | XBP1 UPR conf 120.8
O=C(NC(=S)N1CCCCC1)C12CC3CC(CC(C3)C1)C2	none
Cc1cc(NS(=O)(=O)c2ccc(NC(=O)Nc3cccc(C(F)(F)F)c3)cc2)no1	none (no result: CHOP inhibitor)
O=c1oc(CCCO)cc2ccc(/C=C/c3cccc([N+](=O)[O-])c3)cc12	CHOP UPR activ 75.8, XBP1 UPR activ 78.4 (no result: CHOP inhibitor) | CHOP UPR conf inactive | XBP1 UPR conf 32.6
CCOc1cc(/C=N/NC(N)=S)cc(Br)c1OCc1ccccc1C	CHOP inhibitor 86.5, CHOP UPR activ 68.7, XBP1 UPR activ 60.8 | CHOP UPR conf 40.9 | XBP1 UPR conf 60.4
CCc1ccc(CN2CCC(Oc3cc(C(=O)NC4CC4)ccc3OC)CC2)cc1	none (no result: CHOP inhibitor, CHOP UPR activ, XBP1 UPR activ)
C/C(CC(C)(C)C1CCCCC1)=N\NC(N)=S	CHOP UPR activ 71.6, XBP1 UPR activ 69.1 | CHOP UPR conf 43.2 | XBP1 UPR conf 30.7

High-throughput results deposited in PubChem BioAssay by several laboratories.
